In ChEMBL document CHEMBL4118021, “Studies of TAK1-centered polypharmacology with novel covalent TAK1 inhibitors” (Bioorg Med Chem, 2017):
Each block holds one molecule with its values, some of them ahead of it. The source made the active and inactive calls. The rule behind the calls is not given here.

Key:
[1] = molecular target: T1, 80S Ribosome (Homo sapiens) (UniProt P08865+P42677+P62753+P15880+P23396+P61247+P62701+P22090+P46782+P62081+P62241+P46781+P46783+P62280+P25398+P62277+P62263+P62841+P62244+P62249+P08708+P62269+P39019+P60866+P63220+P62266+P62847+P62851+P62854+P62979+P62857+P62273+P62861+P39023+P36578+P46777+Q02878+P18124+P62424+P62917+P32969+P27635+P62906+P62913+P30050+P26373+P40429+P50914+P61313+P18621+Q07020+Q02543+P84098+P46778+P35268+P62829+P62750+P83731+P61254+P61353+P46776+P46779+P47914+P62888+P62899+P62910+P49207+P42766+P18077+Q9Y3U8+P83881+P61927+P61513+P63173+P62891+P62945+P05388+P05386); experiment: Binding affinity to RPL19 in human NCI-H358 cells at 1 uM by mass spectrometry based pull down assay; format: cell-based
[2] = molecular target: Catenin alpha-1 (Homo sapiens) (UniProt P35221); experiment: Binding affinity to CTNNA1 in human NCI-H358 cells at 1 uM by mass spectrometry based pull down assay; format: cell-based
[3] = molecular target: Acylamino-acid-releasing enzyme (Homo sapiens) (UniProt P13798); experiment: Binding affinity to APEH in human NCI-H23 cells at 1 uM by mass spectrometry based pull down assay; format: cell-based
Chain of Acylamino-acid-releasing enzyme (Homo sapiens) (P13798 whole entry): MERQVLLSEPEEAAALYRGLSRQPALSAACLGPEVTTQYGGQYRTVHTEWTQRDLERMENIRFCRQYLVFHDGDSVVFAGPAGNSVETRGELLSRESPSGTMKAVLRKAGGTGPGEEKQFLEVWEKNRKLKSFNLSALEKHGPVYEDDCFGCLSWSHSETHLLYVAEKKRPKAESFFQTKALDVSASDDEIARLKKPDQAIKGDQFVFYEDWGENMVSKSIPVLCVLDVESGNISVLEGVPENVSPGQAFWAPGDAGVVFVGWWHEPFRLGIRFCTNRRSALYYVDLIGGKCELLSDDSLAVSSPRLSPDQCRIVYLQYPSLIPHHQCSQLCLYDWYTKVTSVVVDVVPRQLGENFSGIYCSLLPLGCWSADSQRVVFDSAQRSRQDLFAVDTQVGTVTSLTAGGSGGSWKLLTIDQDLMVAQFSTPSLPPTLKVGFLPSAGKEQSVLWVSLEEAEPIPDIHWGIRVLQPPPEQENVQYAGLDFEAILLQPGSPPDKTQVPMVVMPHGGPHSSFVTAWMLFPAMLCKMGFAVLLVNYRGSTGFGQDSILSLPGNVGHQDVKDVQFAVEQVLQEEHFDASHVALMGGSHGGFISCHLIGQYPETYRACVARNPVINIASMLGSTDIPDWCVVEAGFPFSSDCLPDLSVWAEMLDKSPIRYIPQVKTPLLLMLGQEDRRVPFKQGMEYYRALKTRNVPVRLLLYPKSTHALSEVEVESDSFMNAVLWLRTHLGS

[4] = molecular target: Glutamate--cysteine ligase catalytic subunit (Homo sapiens) (UniProt P48506); experiment: Binding affinity to GCLC in human NCI-H23 cells at 1 uM by mass spectrometry based pull down assay; format: cell-based
Chain of Glutamate--cysteine ligase catalytic subunit (Homo sapiens) (P48506 whole entry): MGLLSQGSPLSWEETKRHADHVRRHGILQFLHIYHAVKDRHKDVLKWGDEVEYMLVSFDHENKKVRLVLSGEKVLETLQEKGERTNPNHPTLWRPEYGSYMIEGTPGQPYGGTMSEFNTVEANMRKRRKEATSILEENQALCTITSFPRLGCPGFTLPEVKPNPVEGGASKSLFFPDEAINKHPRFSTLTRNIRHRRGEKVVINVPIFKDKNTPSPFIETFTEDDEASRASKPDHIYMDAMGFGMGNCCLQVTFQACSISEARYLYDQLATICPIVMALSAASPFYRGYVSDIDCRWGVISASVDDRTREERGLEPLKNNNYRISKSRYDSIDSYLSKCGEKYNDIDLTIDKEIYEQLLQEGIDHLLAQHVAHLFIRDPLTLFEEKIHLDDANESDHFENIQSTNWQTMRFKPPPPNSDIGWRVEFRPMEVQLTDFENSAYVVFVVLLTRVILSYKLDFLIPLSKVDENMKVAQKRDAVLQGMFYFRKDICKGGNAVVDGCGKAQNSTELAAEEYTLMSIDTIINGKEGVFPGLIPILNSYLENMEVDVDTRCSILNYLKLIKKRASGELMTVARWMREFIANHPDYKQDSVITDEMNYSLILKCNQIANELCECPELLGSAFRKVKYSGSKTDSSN

[5] = molecular target: Plakophilin-1 (Homo sapiens) (UniProt Q13835); experiment: Binding affinity to PKP1 in human NCI-H23 cells at 1 uM by mass spectrometry based pull down assay; format: cell-based
Chain of Plakophilin-1 (Homo sapiens) (Q13835 whole entry): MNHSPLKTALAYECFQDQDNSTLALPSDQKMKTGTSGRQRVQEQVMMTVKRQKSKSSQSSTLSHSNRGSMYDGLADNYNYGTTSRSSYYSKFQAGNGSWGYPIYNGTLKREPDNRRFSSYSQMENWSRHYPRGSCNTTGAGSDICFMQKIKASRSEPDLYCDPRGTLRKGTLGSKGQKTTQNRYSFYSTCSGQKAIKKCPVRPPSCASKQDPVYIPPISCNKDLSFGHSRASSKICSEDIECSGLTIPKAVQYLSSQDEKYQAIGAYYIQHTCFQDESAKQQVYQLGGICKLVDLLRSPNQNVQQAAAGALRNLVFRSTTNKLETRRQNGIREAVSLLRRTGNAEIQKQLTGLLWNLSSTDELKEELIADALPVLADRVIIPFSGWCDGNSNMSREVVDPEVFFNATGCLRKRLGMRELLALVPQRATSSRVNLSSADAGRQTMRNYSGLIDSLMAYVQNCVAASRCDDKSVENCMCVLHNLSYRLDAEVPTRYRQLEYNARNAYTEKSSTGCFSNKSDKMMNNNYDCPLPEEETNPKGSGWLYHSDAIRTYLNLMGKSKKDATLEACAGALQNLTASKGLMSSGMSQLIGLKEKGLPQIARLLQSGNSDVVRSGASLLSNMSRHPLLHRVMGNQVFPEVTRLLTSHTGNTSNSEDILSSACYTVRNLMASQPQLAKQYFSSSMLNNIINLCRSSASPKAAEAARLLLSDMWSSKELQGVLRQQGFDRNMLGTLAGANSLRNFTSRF

[6] = molecular target: Very-long-chain 3-oxoacyl-CoA reductase (Homo sapiens) (UniProt Q53GQ0); experiment: Binding affinity to HSD17B12 in human NCI-H358 cells at 1 uM by mass spectrometry based pull down assay; format: cell-based
[7] = molecular target: T1, 80S Ribosome (Homo sapiens); experiment: Binding affinity to RPL10 in human NCI-H358 cells at 1 uM by mass spectrometry based pull down assay; format: cell-based
[8] = molecular target: Retinaldehyde dehydrogenase 3 (Homo sapiens) (UniProt P47895); experiment: Binding affinity to ALDH1A3 in human NCI-H358 cells at 1 uM by mass spectrometry based pull down assay; format: cell-based
Procedure, shortened: (§1)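 NCI-H23 or NCI-H358 cells were grown and lysed. Lysates were incubated overnight at 4 °C with 1 μM biotinylated covalent probe or DMSO, then pulled down on streptavidin beads. Proteins were run on polyacrylamide gels and stained with Coomassie. Bands were excised, digested and identified by mass spectrometry.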

[9] = molecular target: Aldehyde dehydrogenase X, mitochondrial (Homo sapiens) (UniProt P30837); experiment: Binding affinity to ALDH1B1 in human NCI-H358 cells at 1 uM by mass spectrometry based pull down assay; format: cell-based; procedure, shortened: as §1
Chain of Aldehyde dehydrogenase X, mitochondrial (Homo sapiens) (P30837 whole entry): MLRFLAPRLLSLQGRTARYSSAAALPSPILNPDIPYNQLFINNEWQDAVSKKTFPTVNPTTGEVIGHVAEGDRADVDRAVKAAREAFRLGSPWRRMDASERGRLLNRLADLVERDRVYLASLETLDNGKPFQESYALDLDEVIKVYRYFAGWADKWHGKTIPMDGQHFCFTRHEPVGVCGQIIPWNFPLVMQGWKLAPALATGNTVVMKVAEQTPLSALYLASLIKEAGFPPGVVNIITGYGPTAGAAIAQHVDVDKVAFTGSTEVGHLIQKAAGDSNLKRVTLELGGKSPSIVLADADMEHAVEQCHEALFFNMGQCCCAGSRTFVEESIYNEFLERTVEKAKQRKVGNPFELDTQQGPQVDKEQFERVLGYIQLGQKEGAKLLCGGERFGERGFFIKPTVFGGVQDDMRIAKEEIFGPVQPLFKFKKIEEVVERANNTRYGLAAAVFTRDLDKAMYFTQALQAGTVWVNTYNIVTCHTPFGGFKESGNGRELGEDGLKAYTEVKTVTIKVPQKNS

[10] = molecular target: Polymeric immunoglobulin receptor (Homo sapiens) (UniProt P01833); experiment: Binding affinity to PIGR in human NCI-H358 cells at 1 uM by mass spectrometry based pull down assay; format: cell-based
[11] = molecular target: ADP-ribose glycohydrolase OARD1 (Homo sapiens) (UniProt Q9Y530); experiment: Binding affinity to OARD1 in human NCI-H358 cells at 1 uM by mass spectrometry based pull down assay; format: cell-based
Chain of ADP-ribose glycohydrolase OARD1 (Homo sapiens) (Q9Y530 whole entry): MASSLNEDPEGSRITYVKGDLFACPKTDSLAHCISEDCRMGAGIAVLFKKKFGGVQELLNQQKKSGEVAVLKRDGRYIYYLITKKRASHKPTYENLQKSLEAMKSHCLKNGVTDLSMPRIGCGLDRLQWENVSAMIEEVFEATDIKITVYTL

[12] = molecular target: Alkyldihydroxyacetonephosphate synthase, peroxisomal (Homo sapiens) (UniProt O00116); experiment: Binding affinity to AGPS in human NCI-H23 cells at 1 uM by mass spectrometry based pull down assay; format: cell-based; procedure, shortened: as §1
[13] = molecular target: Pyruvate dehydrogenase E1 component subunit beta, mitochondrial (Homo sapiens) (UniProt P11177); experiment: Binding affinity to PDHB in human NCI-H358 cells at 1 uM by mass spectrometry based pull down assay; format: cell-based
[14] = molecular target: Small COPII coat GTPase SAR1A (Homo sapiens) (UniProt Q9NR31); experiment: Binding affinity to SAR1A in human NCI-H23 cells at 1 uM by mass spectrometry based pull down assay; format: cell-based
[15] = molecular target: Alpha-2-HS-glycoprotein (Homo sapiens) (UniProt P02765); experiment: Binding affinity to AHSG in human NCI-H23 cells at 1 uM by mass spectrometry based pull down assay; format: cell-based; procedure, shortened: as §1
[16] = molecular target: E3 ubiquitin-protein ligase HUWE1 (Homo sapiens) (UniProt Q7Z6Z7); experiment: Binding affinity to HUWE1 in human NCI-H358 cells at 1 uM by mass spectrometry based pull down assay; format: cell-based
[17] = molecular target: Replication factor C subunit 5 (Homo sapiens) (UniProt P40937); experiment: Binding affinity to RFC5 in human NCI-H358 cells at 1 uM by mass spectrometry based pull down assay; format: cell-based
[18] = molecular target: Glyoxalase domain-containing protein 4 (Homo sapiens) (UniProt Q9HC38); experiment: Binding affinity to GLOD4 in human NCI-H358 cells at 1 uM by mass spectrometry based pull down assay; format: cell-based
Chain of Glyoxalase domain-containing protein 4 (Homo sapiens) (Q9HC38 whole entry, the tested form may be a part): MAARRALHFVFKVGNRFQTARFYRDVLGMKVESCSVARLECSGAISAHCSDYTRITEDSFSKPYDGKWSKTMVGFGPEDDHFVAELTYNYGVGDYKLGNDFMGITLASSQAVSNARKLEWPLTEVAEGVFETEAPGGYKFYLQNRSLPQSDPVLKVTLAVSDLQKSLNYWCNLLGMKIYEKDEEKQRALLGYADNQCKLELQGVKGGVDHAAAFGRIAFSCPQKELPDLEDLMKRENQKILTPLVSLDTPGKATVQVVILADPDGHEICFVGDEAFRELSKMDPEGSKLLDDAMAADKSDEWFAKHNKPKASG

[19] = molecular target: Aurora kinase B (Homo sapiens) (UniProt Q96GD4); experiment: Binding affinity to AURKB in human NCI-H23 cells at 1 uM by mass spectrometry based pull down assay; format: cell-based
[20] = molecular target: T1, 80S Ribosome (Homo sapiens); experiment: Binding affinity to RPL26 in human NCI-H358 cells at 1 uM by mass spectrometry based pull down assay; format: cell-based
[21] = molecular target: TGF-beta receptor type-2 (Homo sapiens) (UniProt P37173); experiment: Inhibition of human TGFBR2 (218 to 567 residues) expressed in bacterial expression system assessed as enzyme activity at 10 uM by KINOMEScan assay relative to control; parameters: scale not given: the % may be the effect or the level left
Chain of TGF-beta receptor type-2 (Homo sapiens) (P37173 whole entry, the tested form may be a part): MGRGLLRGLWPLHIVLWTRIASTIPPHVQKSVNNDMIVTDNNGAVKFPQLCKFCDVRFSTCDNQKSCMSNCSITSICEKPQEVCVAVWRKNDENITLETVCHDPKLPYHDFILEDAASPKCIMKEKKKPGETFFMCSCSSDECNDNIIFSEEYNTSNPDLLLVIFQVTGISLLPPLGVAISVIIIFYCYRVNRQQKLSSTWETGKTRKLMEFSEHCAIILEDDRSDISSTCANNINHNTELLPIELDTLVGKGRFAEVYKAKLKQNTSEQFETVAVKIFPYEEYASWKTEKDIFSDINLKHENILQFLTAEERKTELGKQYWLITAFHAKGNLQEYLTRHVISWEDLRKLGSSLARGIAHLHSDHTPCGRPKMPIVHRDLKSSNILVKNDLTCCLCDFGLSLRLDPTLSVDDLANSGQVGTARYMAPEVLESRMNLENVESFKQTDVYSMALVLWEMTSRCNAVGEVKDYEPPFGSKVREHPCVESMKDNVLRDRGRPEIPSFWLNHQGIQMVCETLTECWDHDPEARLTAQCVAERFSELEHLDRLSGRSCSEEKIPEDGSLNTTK
Procedure, shortened: (§2)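 In vitro ATP-site competition binding assay across a panel of 456 kinases, with compound tested at 1 and 10 μM.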

[22] = molecular target: Vascular endothelial growth factor receptor 2 (Homo sapiens) (UniProt P35968); experiment: Inhibition of human VEGFR2 (787 to 1253 residues) expressed in mammalian expression system assessed as enzyme activity at 10 uM by KINOMEScan assay relative to control; parameters: scale not given: the % may be the effect or the level left; procedure, shortened: as §2
Chain of Vascular endothelial growth factor receptor 2 (Homo sapiens) (P35968 whole entry, the tested form may be a part): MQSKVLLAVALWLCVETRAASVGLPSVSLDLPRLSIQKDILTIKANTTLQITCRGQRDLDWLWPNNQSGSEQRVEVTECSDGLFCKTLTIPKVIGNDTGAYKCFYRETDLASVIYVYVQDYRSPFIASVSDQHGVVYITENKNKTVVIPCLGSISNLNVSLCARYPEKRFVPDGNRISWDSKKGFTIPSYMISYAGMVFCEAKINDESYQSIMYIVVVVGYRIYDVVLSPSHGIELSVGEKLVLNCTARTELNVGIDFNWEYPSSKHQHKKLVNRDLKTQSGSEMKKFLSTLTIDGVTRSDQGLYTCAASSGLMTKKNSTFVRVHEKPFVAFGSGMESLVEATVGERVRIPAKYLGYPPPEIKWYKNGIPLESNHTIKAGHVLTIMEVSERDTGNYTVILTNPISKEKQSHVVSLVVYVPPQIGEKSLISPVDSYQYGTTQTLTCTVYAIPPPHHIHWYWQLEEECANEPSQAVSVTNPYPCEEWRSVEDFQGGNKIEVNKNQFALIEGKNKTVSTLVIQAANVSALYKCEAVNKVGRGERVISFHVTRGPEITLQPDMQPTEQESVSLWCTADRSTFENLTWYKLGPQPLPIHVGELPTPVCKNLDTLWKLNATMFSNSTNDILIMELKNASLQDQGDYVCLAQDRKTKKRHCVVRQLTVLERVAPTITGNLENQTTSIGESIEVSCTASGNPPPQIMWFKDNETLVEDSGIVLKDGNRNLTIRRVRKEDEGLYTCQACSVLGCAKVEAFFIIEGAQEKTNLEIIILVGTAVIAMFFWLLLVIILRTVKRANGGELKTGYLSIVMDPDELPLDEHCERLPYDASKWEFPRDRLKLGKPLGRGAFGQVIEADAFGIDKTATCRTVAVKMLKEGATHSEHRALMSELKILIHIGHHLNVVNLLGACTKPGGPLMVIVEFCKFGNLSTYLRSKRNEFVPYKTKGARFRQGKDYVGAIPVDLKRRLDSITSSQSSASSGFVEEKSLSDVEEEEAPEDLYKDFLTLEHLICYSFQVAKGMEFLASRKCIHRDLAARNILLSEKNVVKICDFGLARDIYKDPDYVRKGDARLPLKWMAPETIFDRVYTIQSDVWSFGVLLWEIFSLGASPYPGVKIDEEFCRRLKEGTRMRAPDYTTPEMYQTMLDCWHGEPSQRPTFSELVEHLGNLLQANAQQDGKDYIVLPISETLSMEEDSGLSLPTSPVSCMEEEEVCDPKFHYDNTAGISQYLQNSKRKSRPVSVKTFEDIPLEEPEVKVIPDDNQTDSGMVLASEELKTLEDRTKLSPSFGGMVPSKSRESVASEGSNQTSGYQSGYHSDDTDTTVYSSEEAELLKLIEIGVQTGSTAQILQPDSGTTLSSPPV

- Activity [1]: Active
- Activity [2]: Active
- Activity [3]: Active
- Activity [4]: Active
- Activity [5]: Active
- Activity [6]: Active
- Activity [7]: Active
- Activity [8]: Active
- Activity [9]: Active
- Activity [10]: Active
- Activity [11]: Active
- Activity [12]: Active
- Activity [13]: Active
- Activity [14]: Active
- Activity [15]: Active
- Activity [16]: Active
- Activity [17]: Active
- Activity [18]: Active
- Activity [19]: Active
- Activity [20]: Active
SMILES: C=CC(=O)Nc1ccccc1Nc1nc(Nc2ccc(N3CCN(CCOCCOCCOCCNC(=O)CCCC[C@@H]4SC[C@@H]5NC(=O)N[C@@H]54)CC3)cc2)ncc1Cl

SMILES: COc1cc(O)c2c(c1)/C=C/C[C@H](O)[C@H](O)C(=O)/C=C\C[C@H](C)OC2=O
- Activity [21]: 0.9%
- Activity [22]: 5.2%
